Measurements published in ChEMBL document CHEMBL3763097, “Synthesis and biological evaluation of 5,10-dihydro-11H-dibenzo[b,e][1,4]diazepin-11-one structural derivatives as anti-cancer and apoptosis inducing agents” (Eur J Med Chem, 2016).

Columns and labels:
[1] = Cytotoxicity against human PC3 cells assessed as growth inhibition after 72 hrs by MTT assay; format: functional, cell-based; conditions: PC-3, 72 h
Summary of the method: (§1)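 Cells in RPMI 1640 (PC-3, A549, MDA-MB-231) or DMEM (U87MG, MCF-7) with 10% FBS, passages 4-10, were seeded at 3000-5000 per well and left 24 h. Compounds in DMSO/medium were added for 72 h; DMSO served as control. MTT (5 mg/mL) was added for 4 h and formazan dissolved in DMSO. Absorbance was read at 570 nm minus 630 nm. % inhibition was taken versus DMSO, with IC50 by probit; mean ± SD of three experiments in triplicate.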

MDA-MB-231 = test: Cytotoxicity against human MDA-MB-231 cells assessed as growth inhibition after 72 hrs by MTT assay; format: functional, cell-based; conditions: MDA-MB-231, 72 h; summary of the method: as §1
[2] = Cytotoxicity against human U87MG cells assessed as growth inhibition after 72 hrs by MTT assay; format: functional, cell-based, U-87MG ATCC; conditions: U-87 MG; summary of the method: as §1
MCF7 = test: Cytotoxicity against human MCF7 cells assessed as growth inhibition after 72 hrs by MTT assay; format: functional, cell-based; conditions: MCF7, 72 h; summary of the method: as §1
A549 = test: Cytotoxicity against human A549 cells assessed as growth inhibition after 72 hrs by MTT assay; format: functional, cell-based; conditions: A549, 72 h; summary of the method: as §1

Compound | IC50 [1] [µM] | IC50 (MDA-MB-231) [µM] | IC50 [2] [µM] | IC50 (MCF7) [µM] | IC50 (A549) [µM]
O=C1c2ccccc2Nc2ccccc2N1Cc1cn(Cc2cccc(F)c2)nn1 | 7.21 | 3.53 | 2.06 | 4.12 | 8.37
O=c1[nH]cc(F)c(=O)[nH]1 [FLUOROURACIL] | 1.44 | – | 3.61 | – | 3.47
COc1ccc(OC)c(Cn2cc(CN3C(=O)c4ccccc4Nc4ccccc43)nn2)c1 | > 50 | 3.5 | 31.2 | 7.48 | 13.3
COc1cc(Cn2cc(CN3C(=O)c4ccccc4Nc4ccccc43)nn2)cc(OC)c1OC | > 50 | 0.43 | 1.78 | 10.3 | 8.78
O=C1c2ccccc2Nc2ccccc2N1Cc1cn(Cc2cccc3c2OCO3)nn1 | 10.7 | 10.2 | 13.5 | 17.8 | 10.7
O=C1c2ccccc2Nc2ccccc2N1Cc1cn(Cc2ccccc2F)nn1 | 8.63 | > 50 | 48.2 | 5.27 | 11.3
O=C1c2ccccc2Nc2ccccc2N1Cc1cn(Cc2ccc([N+](=O)[O-])cc2)nn1 | > 50 | 42.6 | 32.9 | 0.93 | 47.9
O=C1Nc2ccccc2Nc2ccccc21 | 41.9 | > 50 | 8.97 | > 50 | 37.1
O=C1c2ccccc2Nc2ccccc2N1Cc1cn(Cc2ccc(Cl)cc2)nn1 | 1.12 | 2.31 | 24.3 | 39 | 4.97
O=C1c2ccccc2Nc2ccccc2N1Cc1cn(Cc2cccc([N+](=O)[O-])c2)nn1 | 0.47 | 1.52 | 39.4 | 0.65 | > 50
O=C1c2ccccc2Nc2ccccc2N1Cc1cn(Cc2ccc(OC(F)(F)F)cc2)nn1 | > 50 | > 50 | > 50 | 29.6 | > 50
C#CCN1C(=O)c2ccccc2Nc2ccccc21 | 0.98 | 16.5 | 22.2 | 7.63 | 19
O=C1c2ccccc2Nc2ccccc2N1Cc1cn(Cc2ccc(F)cc2)nn1 | 17.3 | 4.08 | 37.7 | > 50 | 26.7
